Measurements published in paper PMC5114172 (Journal of applied toxicology : JAT, 2016).

Experiments:
[1] = test system: PBMCs plus Granulocytes; assay: IL-1β secretion assay; type: cell-based, human; conditions: for Interleukin 1 beta secreted: PBMCs plus Granulocytes
How it was run: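 NK cells, MD-PBMCs, PBMCs or granulocytes (1.5 million/mL) or PBMC+granulocytes (0.75 million/mL each), per donor, exposed 24 h, 48 h or 6 days to 0.05–5 μM test compound diluted from DMSO stock, with DMSO controls. Supernatants kept at −70 °C. IL-1β by sandwich ELISA: HRP detection antibody, acid-stopped substrate, A450 against standards. Detection limit 3 pg/mL; triplicates; ANOVA then t test versus control, p<0.05.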

[2] = test system: monocyte-depleted PBMCs; assay: Cell viability, trypan blue exclusion; type: cell-based, human; conditions: for Percent Viable Cells / decrease in viability: MD-PBMCs

Structure (SMILES): CCC[CH2][Sn][CH2]CCC [DBT, Dibutyltin]
- Interleukin 1 beta secreted ([1]; donor F148, 24 h, 0.05 μM DBT): 4217 ± 397 pg/mL
- Interleukin 1 beta secreted ([1]; donor F148, 24 h, 0.1 μM DBT): 3060 ± 191 pg/mL
- Interleukin 1 beta secreted ([1]; donor F148, 24 h, 0.25 μM DBT): 3344 ± 212 pg/mL
- Interleukin 1 beta secreted ([1]; donor F148, 24 h, 0.5 μM DBT): 7275 ± 2061 pg/mL
- Interleukin 1 beta secreted ([1]; donor F148, 24 h, 1 μM DBT): 2011 ± 148 pg/mL
- Interleukin 1 beta secreted ([1]; donor F148, 24 h, 2.5 μM DBT): 736 ± 552 pg/mL
- Interleukin 1 beta secreted ([1]; donor F148, 24 h, 5 μM DBT): 197 ± 78 pg/mL
- Interleukin 1 beta secreted ([1]; donor F148, 48 h, 0.05 μM DBT): 646 ± 25 pg/mL
- Interleukin 1 beta secreted ([1]; donor F148, 48 h, 0.1 μM DBT): 864 ± 11 pg/mL
- Interleukin 1 beta secreted ([1]; donor F148, 48 h, 0.25 μM DBT): 1017 ± 76 pg/mL
- Interleukin 1 beta secreted ([1]; donor F148, 48 h, 0.5 μM DBT): 1191 ± 200 pg/mL
- Interleukin 1 beta secreted ([1]; donor F148, 48 h, 1 μM DBT): 491 ± 26 pg/mL
- Interleukin 1 beta secreted ([1]; donor F148, 6 day, 0.5 μM DBT): 3 ± 1 pg/mL
- Interleukin 1 beta secreted ([1]; donor F154, 24 h, 0.05 μM DBT): 1364 ± 181 pg/mL
- Interleukin 1 beta secreted ([1]; donor F154, 24 h, 0.1 μM DBT): 1059 ± 141 pg/mL
- Interleukin 1 beta secreted ([1]; donor F154, 24 h, 0.25 μM DBT): 835 ± 38 pg/mL
- Interleukin 1 beta secreted ([1]; donor F154, 24 h, 0.5 μM DBT): 538 ± 33 pg/mL
- Interleukin 1 beta secreted ([1]; donor F154, 24 h, 1 μM DBT): 386 ± 157 pg/mL
- Interleukin 1 beta secreted ([1]; donor F154, 48 h, 0.05 μM DBT): 358 ± 88 pg/mL
- Interleukin 1 beta secreted ([1]; donor F154, 48 h, 0.1 μM DBT): 346 ± 40 pg/mL
- Interleukin 1 beta secreted ([1]; donor F154, 48 h, 0.25 μM DBT): 372 ± 47 pg/mL
- Interleukin 1 beta secreted ([1]; donor F154, 48 h, 0.5 μM DBT): 372 ± 24 pg/mL
- Interleukin 1 beta secreted ([1]; donor F154, 48 h, 1 μM DBT): 322 ± 11 pg/mL
- Interleukin 1 beta secreted ([1]; donor F154, 48 h, 2.5 μM DBT): 321 ± 35 pg/mL
- Interleukin 1 beta secreted ([1]; donor F154, 48 h, 5 μM DBT): 321 ± 20 pg/mL
- Interleukin 1 beta secreted ([1]; donor F154, 6 day, 0.05 μM DBT): 65 ± 34 pg/mL
- Interleukin 1 beta secreted ([1]; donor F154, 6 day, 0.1 μM DBT): 31 ± 16 pg/mL
- Interleukin 1 beta secreted ([1]; donor F154, 6 day, 0.25 μM DBT): 8 ± 1 pg/mL
- Interleukin 1 beta secreted ([1]; donor F154, 6 day, 0.5 μM DBT): 11 ± 0 pg/mL
- Interleukin 1 beta secreted ([1]; donor F154, 6 day, 1 μM DBT): 10 ± 0 pg/mL
- Interleukin 1 beta secreted ([1]; donor F154, 6 day, 2.5 μM DBT): 3 ± 0 pg/mL
- Interleukin 1 beta secreted ([1]; donor F159, 24 h, 0.05 μM DBT): 438 ± 18 pg/mL
- Interleukin 1 beta secreted ([1]; donor F159, 24 h, 0.1 μM DBT): 375 ± 28 pg/mL
- Interleukin 1 beta secreted ([1]; donor F159, 24 h, 0.25 μM DBT): 648 ± 18 pg/mL
- Interleukin 1 beta secreted ([1]; donor F159, 24 h, 0.5 μM DBT): 620 ± 40 pg/mL
- Interleukin 1 beta secreted ([1]; donor F159, 24 h, 1 μM DBT): 617 ± 74 pg/mL
- Interleukin 1 beta secreted ([1]; donor F159, 24 h, 2.5 μM DBT): 87 ± 12 pg/mL
- Interleukin 1 beta secreted ([1]; donor F159, 48 h, 0.05 μM DBT): 109 ± 93 pg/mL
- Interleukin 1 beta secreted ([1]; donor F159, 48 h, 0.1 μM DBT): 48 ± 8 pg/mL
- Interleukin 1 beta secreted ([1]; donor F159, 48 h, 0.25 μM DBT): 141 ± 16 pg/mL
- Interleukin 1 beta secreted ([1]; donor F159, 48 h, 0.5 μM DBT): 226 ± 16 pg/mL
- Interleukin 1 beta secreted ([1]; donor F159, 48 h, 1 μM DBT): 311 ± 39 pg/mL
- Interleukin 1 beta secreted ([1]; donor F159, 48 h, 2.5 μM DBT): 505 ± 54 pg/mL
- Interleukin 1 beta secreted ([1]; donor F159, 48 h, 5 μM DBT): 192 ± 15 pg/mL
- Interleukin 1 beta secreted ([1]; donor F159, 6 day, 0.05 μM DBT): 3 ± 2 pg/mL
- Interleukin 1 beta secreted ([1]; donor F159, 6 day, 0.1 μM DBT): 3 ± 2 pg/mL
- Interleukin 1 beta secreted ([1]; donor F159, 6 day, 0.5 μM DBT): 5 ± 1 pg/mL
- Interleukin 1 beta secreted ([1]; donor F159, 6 day, 1 μM DBT): 5 ± 1 pg/mL
- Interleukin 1 beta secreted ([1]; donor F159, 6 day, 2.5 μM DBT): 7 ± 1 pg/mL
- Interleukin 1 beta secreted ([1]; donor F173, 24 h, 0.05 μM DBT): 150 ± 26 pg/mL
- Interleukin 1 beta secreted ([1]; donor F173, 24 h, 0.1 μM DBT): 168 ± 34 pg/mL
- Interleukin 1 beta secreted ([1]; donor F173, 24 h, 0.25 μM DBT): 146 ± 12 pg/mL
- Interleukin 1 beta secreted ([1]; donor F173, 24 h, 0.5 μM DBT): 165 ± 13 pg/mL
- Interleukin 1 beta secreted ([1]; donor F173, 24 h, 1 μM DBT): 632 ± 19 pg/mL
- Interleukin 1 beta secreted ([1]; donor F173, 24 h, 2.5 μM DBT): 287 ± 22 pg/mL
- Interleukin 1 beta secreted ([1]; donor F173, 24 h, 5 μM DBT): 140 ± 10 pg/mL
- Interleukin 1 beta secreted ([1]; donor F173, 48 h, 0.05 μM DBT): 57 ± 35 pg/mL
- Interleukin 1 beta secreted ([1]; donor F173, 48 h, 0.1 μM DBT): 17 ± 2 pg/mL
- Interleukin 1 beta secreted ([1]; donor F173, 48 h, 0.25 μM DBT): 42 ± 6 pg/mL
- Interleukin 1 beta secreted ([1]; donor F173, 48 h, 0.5 μM DBT): 32 ± 1 pg/mL
- Interleukin 1 beta secreted ([1]; donor F173, 48 h, 1 μM DBT): 160 ± 2 pg/mL
- Interleukin 1 beta secreted ([1]; donor F173, 48 h, 2.5 μM DBT): 124 ± 3 pg/mL
- Interleukin 1 beta secreted ([1]; donor F173, 48 h, 5 μM DBT): 63 ± 1 pg/mL
- average of the maximum fold increase in IL-β secretion ([1]; PBMCs+granulocytes, 24 h, across donors): 3.8 fold
- fold increase in IL-1β secretion ([1]; PBMCs+granulocytes, donor F159, 24 h, 0.25 μM DBT): 1.9 fold
- fold increase in IL-1β secretion ([1]; PBMCs+granulocytes, donor F159, 24 h, 0.5 μM DBT): 1.8 fold
- fold increase in IL-1β secretion ([1]; PBMCs+granulocytes, donor F159, 24 h, 1 μM DBT): 1.8 fold
- fold increase in IL-1β secretion ([1]; PBMCs+granulocytes, donor F159, 48 h, 0.25 μM DBT): 35 fold
- fold increase in IL-1β secretion ([1]; PBMCs+granulocytes, donor F159, 48 h, 0.5 μM DBT): 56 fold
- fold increase in IL-1β secretion ([1]; PBMCs+granulocytes, donor F159, 48 h, 1 μM DBT): 77 fold
- average decrease in viability ([2]; MD-PBMC, 24 h, 5 μM DBT): 15%
- Percent Viable Cells ([2]; 24 h, 0.05 μM DBT): 98±2%
- Percent Viable Cells ([2]; 24 h, 0.1 μM DBT): 98±1%
- Percent Viable Cells ([2]; 24 h, 0.25 μM DBT): 97±1%
- Percent Viable Cells ([2]; 24 h, 0.5 μM DBT): 91±8%
- Percent Viable Cells ([2]; 24 h, 1 μM DBT): 92±4%
- Percent Viable Cells ([2]; 24 h, 2.5 μM DBT): 74±15 %
- Percent Viable Cells ([2]; 24 h, 5 μM DBT): 80±9 %
- decrease in viability ([2]; 24 h, 2.5 and 5 μM DBT): 15%
- Percent Viable Cells ([2]; 48 h, 0.05 μM DBT): 96±2%
- Percent Viable Cells ([2]; 48 h, 0.1 μM DBT): 97±1 %
- Percent Viable Cells ([2]; 48 h, 0.25 μM DBT): 96±2%
- Percent Viable Cells ([2]; 48 h, 0.5 μM DBT): 94±3%
- Percent Viable Cells ([2]; 48 h, 1 μM DBT): 80±11 %
- Percent Viable Cells ([2]; 48 h, 2.5 μM DBT): 56±20 %
- decrease in viability ([2]; 48 h, 2.5 μM DBT): 38%
- Percent Viable Cells ([2]; 48 h, 5 μM DBT): 55±10 %
- decrease in viability ([2]; 48 h, 5 μM DBT): 35%
- Percent Viable Cells ([2]; 6 day, 0.05 μM DBT): 89±8%
- Percent Viable Cells ([2]; 6 day, 0.1 μM DBT): 86±7%
- Percent Viable Cells ([2]; 6 day, 0.25 μM DBT): 81±13%
- Percent Viable Cells ([2]; 6 day, 0.5 μM DBT): 67±13 %
- Percent Viable Cells ([2]; 6 day, 1 μM DBT): 52±11 %
- Percent Viable Cells ([2]; 6 day, 2.5 μM DBT): 47±9 %
- Percent Viable Cells ([2]; 6 day, 5 μM DBT): 52±8 %
